Assays:
[1] = Cell cycle arrest in human SMMC-7221 cells assessed as accumulation at S phase at 1 uM after 24 hrs by propidium iodide/RNase A staining based FACSCalibur flow cytometry analysis (reference value: 14.733 +/- 1.29 %); type: functional
[2] = Induction of apoptosis in human SMMC-7221 cells assessed as viable cells at 2 uM after 48 hrs by AnnexinV-FITC/propidium iodide staining based FACSCalibur flow cytometry analysis (reference value: 89.8 %); type: functional; settings: SMMC-7221, 48 h, read-out: Activity
[3] = Cytotoxicity against human SMMC-7221 cells assessed as reduction in cell viability after 48 hrs by MTS assay; type: functional, cell-based; settings: SMMC-7221, 48 h
Method in brief: (§1)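 Cells (5 × 10^3 per well) were plated 12 h before treatment, then exposed continuously to compound for 48 h. MTS was added, with 1–4 h incubation at 37 °C and OD read at 490 nm. IC50 is the concentration cutting OD by 50% versus untreated cells, taken from dose–response curves. Values are the mean of three independent determinations.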

[4] = Induction of apoptosis in human SMMC-7221 cells assessed as necrotic cells at 1 uM after 48 hrs by AnnexinV-FITC/propidium iodide staining based FACSCalibur flow cytometry analysis (reference value: 2.34 %); type: functional
[5] = Induction of apoptosis in human SMMC-7221 cells assessed as necrotic cells at 0.5 uM after 48 hrs by AnnexinV-FITC/propidium iodide staining based FACSCalibur flow cytometry analysis (reference value: 2.34 %); type: functional
[6] = Induction of apoptosis in human SMMC-7221 cells assessed as late apoptotic cells at 1 uM after 48 hrs by AnnexinV-FITC/propidium iodide staining based FACSCalibur flow cytometry analysis (reference value: 7.7 %); type: functional
[7] = Induction of apoptosis in human SMMC-7221 cells assessed as viable cells at 1 uM after 48 hrs by AnnexinV-FITC/propidium iodide staining based FACSCalibur flow cytometry analysis (reference value: 89.8 %); type: functional; settings: SMMC-7221, 48 h, read-out: Activity
[8] = tested on: NCM460; assay: Cytotoxicity against human NCM460 cells assessed as reduction in cell viability after 48 hrs by MTS assay; type: cell-based; settings: NCM460, 48 h; method in brief: as §1
[9] = Cell cycle arrest in human SMMC-7221 cells assessed as accumulation at sub-G1 phase at 4 uM after 24 hrs by propidium iodide/RNase A staining based FACSCalibur flow cytometry analysis (reference value: 4.03 +/- 0.47 %); type: functional
[10] = Induction of apoptosis in human SMMC-7221 cells assessed as viable cells at 0.5 uM after 48 hrs by AnnexinV-FITC/propidium iodide staining based FACSCalibur flow cytometry analysis (reference value: 89.8 %); type: functional; settings: SMMC-7221, 48 h, read-out: Activity
[11] = Cell cycle arrest in human SMMC-7221 cells assessed as accumulation at G0/G1 phase at 4 uM after 24 hrs by propidium iodide/RNase A staining based FACSCalibur flow cytometry analysis (reference value: 72.17 +/- 1.0 %); type: functional
[12] = Induction of apoptosis in human SMMC-7221 cells assessed as necrotic cells at 4 uM after 48 hrs by AnnexinV-FITC/propidium iodide staining based FACSCalibur flow cytometry analysis (reference value: 2.34 %); type: functional
[13] = tested on: L02; assay: Cytotoxicity against human LO2 cells assessed as reduction in cell viability after 48 hrs by MTS assay; type: cell-based; settings: L02, 48 h; method in brief: as §1
[14] = Induction of apoptosis in human SMMC-7221 cells assessed as late apoptotic cells at 2 uM after 48 hrs by AnnexinV-FITC/propidium iodide staining based FACSCalibur flow cytometry analysis (reference value: 7.7 %); type: functional
[15] = Cell cycle arrest in human SMMC-7221 cells assessed as accumulation at S phase at 4 uM after 24 hrs by propidium iodide/RNase A staining based FACSCalibur flow cytometry analysis (reference value: 14.733 +/- 1.29 %); type: functional
[16] = Cell cycle arrest in human SMMC-7221 cells assessed as accumulation at G0/G1 phase at 1 uM after 24 hrs by propidium iodide/RNase A staining based FACSCalibur flow cytometry analysis (reference value: 72.17 +/- 1.0 %); type: functional
[17] = Induction of apoptosis in human SMMC-7221 cells assessed as early apoptotic cells at 2 uM after 48 hrs by AnnexinV-FITC/propidium iodide staining based FACSCalibur flow cytometry analysis (reference value: 0.106 %); type: functional
[18] = Induction of apoptosis in human SMMC-7221 cells assessed as late apoptotic cells at 4 uM after 48 hrs by AnnexinV-FITC/propidium iodide staining based FACSCalibur flow cytometry analysis (reference value: 7.7 %); type: functional
[19] = tested on: BEAS-2B; assay: Cytotoxicity against human BEAS2B cells assessed as reduction in cell viability after 48 hrs by MTS assay; type: cell-based; method in brief: as §1
[20] = Induction of apoptosis in human SMMC-7221 cells assessed as early apoptotic cells at 8 uM after 48 hrs by AnnexinV-FITC/propidium iodide staining based FACSCalibur flow cytometry analysis (reference value: 0.106 %); type: functional
[21] = Induction of apoptosis in human SMMC-7221 cells assessed as viable cells at 8 uM after 48 hrs by AnnexinV-FITC/propidium iodide staining based FACSCalibur flow cytometry analysis (reference value: 89.8 %); type: functional; settings: SMMC-7221, 48 h, read-out: Activity
[22] = Cell cycle arrest in human SMMC-7221 cells assessed as accumulation at G2/M phase at 2 uM after 24 hrs by propidium iodide/RNase A staining based FACSCalibur flow cytometry analysis (reference value: 8.21 +/- 0.38 %); type: functional
[23] = Induction of apoptosis in human SMMC-7221 cells assessed as viable cells at 4 uM after 48 hrs by AnnexinV-FITC/propidium iodide staining based FACSCalibur flow cytometry analysis (reference value: 89.8 %); type: functional; settings: SMMC-7221, 48 h, read-out: Activity
[24] = Induction of apoptosis in human SMMC-7221 cells assessed as early apoptotic cells at 4 uM after 48 hrs by AnnexinV-FITC/propidium iodide staining based FACSCalibur flow cytometry analysis (reference value: 0.106 %); type: functional
[25] = tested on: MCF7; assay: Cytotoxicity against human MCF7 cells assessed as reduction in cell viability after 48 hrs by MTS assay; type: functional, cell-based; settings: MCF7, 48 h; method in brief: as §1
[26] = tested on: SW480; assay: Cytotoxicity against human SW480 cells assessed as reduction in cell viability after 48 hrs by MTS assay; type: functional, cell-based; settings: SW480, 48 h; method in brief: as §1
[27] = Cell cycle arrest in human SMMC-7221 cells assessed as accumulation at G2/M phase at 4 uM after 24 hrs by propidium iodide/RNase A staining based FACSCalibur flow cytometry analysis (reference value: 8.21 +/- 0.38 %); type: functional
[28] = Induction of apoptosis in human SMMC-7221 cells assessed as necrotic cells at 8 uM after 48 hrs by AnnexinV-FITC/propidium iodide staining based FACSCalibur flow cytometry analysis (reference value: 2.34 %); type: functional
[29] = Cell cycle arrest in human SMMC-7221 cells assessed as accumulation at G0/G1 phase at 2 uM after 24 hrs by propidium iodide/RNase A staining based FACSCalibur flow cytometry analysis (reference value: 72.17 +/- 1.0 %); type: functional
[30] = Cell cycle arrest in human SMMC-7221 cells assessed as accumulation at S phase at 2 uM after 24 hrs by propidium iodide/RNase A staining based FACSCalibur flow cytometry analysis (reference value: 14.733 +/- 1.29 %); type: functional

SMILES: COc1cccc2c1N(CCCn1c[n+](Cc3ccc(C)cc3)c3cc(C)c(C)cc31)C[C@@H]1Cc3ccc(Br)cc3[C@H]21.[Br-]
- Activity [1]: 10.18%
- viability at 2 µM [2]: 77.7%
- IC50 [3]: 520 nM
- Activity [4]: 5.66%
- Activity [5]: 6.79%
- Activity [6]: 14.6%
- viability at 1 µM [7]: 79.2%
- IC50 [8]: 1970 nM
- Activity [9]: 18.65%
- viability at 0.5 µM [10]: 84.2%
- Activity [11]: 62.54%
- Activity [12]: 7.08%
- IC50 [13]: 2100 nM
- Activity [14]: 16%
- Activity [15]: 12.76%
- Activity [16]: 80.32%
- Activity [17]: 0.216%
- Activity [18]: 76.8%
- IC50 [19]: 2090 nM
- Activity [20]: 0.157%
- viability at 8 µM [21]: 5.16%
- Activity [22]: 9.16%
- viability at 4 µM [23]: 15.2%
- Activity [24]: 0.919%
- IC50 [25]: 680 nM
- IC50 [26]: 750 nM
- Activity [27]: 5.98%
- Activity [28]: 13.3%
- Activity [29]: 80.22%
- Activity [30]: 9.27%
